Experimental data as given in PubChem BioAssay.
Inconclusive results are not listed.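 The calls were made as follows, unless noted: active = growth inhibition above 25% in both replicates, a cutoff set 3 SD above the mean; inconclusive = above 25% in only one replicate; inactive = the rest.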

Columns and labels:
[1] = S. cerevisiae growth inhibition in permissive medium (OD615), pilot counter-assay for S. cerevisiae lifespan shortening project, permissive growth control (AID 705); settings: OD615, 24 h, at 10 µM, hits give high values
How it was run: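 System: S. cerevisiae with engineered DeaD lifespan system. Medium: SC raffinose/galactose permissive medium. Doses: single compound dose of 10 µM, 0.25% DMSO final. Schedule: 24 h exposure, 30 °C. Measured by: OD615 turbidity read. Read-out: growth inhibition.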

[2] = S. cerevisiae growth inhibition in restrictive medium, OD615, pilot screen, restrictive growth control, yeast lifespan reduction project (AID 706;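 active = growth inhibition above a set limit, 3 SD over mean compound inhibition, in both replicates, cut at about 43% in these data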;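 also: modified DeaD lifespan yeast strain shifted to restrictive glucose medium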); settings: OD615, 48 h, at 10 µM, hits give high values
How it was run: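 Assay system – genetically modified Saccharomyces cerevisiae, DeaD replicative lifespan assay strain · Medium – CSMM-D glucose medium · Doses – 10 µM compound, 0.25% DMSO · Times – 4 h pre-incubation, 48 h exposure at 30 °C · Signal – optical density at 615 nm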

[3] = doxorubicin toxicity protection in MRP-1 cells – H69AR cells, CellTiter-Glo, duplicate, MRP-1 activator project, pilot screen (AID 807;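 active = viability increase at or above a cutoff of the median across tested compounds plus 3 SD, cut at about 8.5% in these data, passing the limit was not always enough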;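 also: compound pretreatment 18-22 h then 72 h combined with doxorubicin; 0% = doxorubicin alone and 100% = vehicle without doxorubicin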); settings: H69AR viability with doxorubicin, CellTiter-Glo luminescence; at 10 µM; hits give high values
[4] = viability of HCT116 without oncogenic beta-catenin – human colon tumor cells, pilot screen (AID 823;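 active = cell viability at or below a set limit in both duplicate runs, the limit being the all-compound median minus 4 SD, cut at about 23% in these data, passing the limit was not always enough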;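 also: 0% = wells killed by 20 µM Hyamine and 100% = untreated DMSO cell wells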); settings: HCT116 beta-catenin knockout viability, CellTiter-Glo, 60 h; at 10 µM; hits give low values
[5] = viability of PTEN-null HCT116 cells – cell-based, HCT116 clonal line, CellTiter-Glo, pilot screen (AID 824;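 active = viability at or below 27.92% in each of two runs, the all-compound median minus 4 SD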;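 also: 0% = 20 µM Hyamine control and 100% = vehicle cell control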); settings: HCT116 PTEN-deleted viability, 60 h, at 10 µM, hits give low values
[6] = RAM pathway blockade in budding yeast – dse1pr::URA3 reporter, 5-FOA selection, pilot screen (AID 869;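 active = inhibition over a set limit, the all-compound mean plus 3 SD, in both replicate runs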;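 also: 0% = DMSO wells with no growth and 100% = 10 µM 1-NA-PP1 with full growth; RAM network block rescues cells from 5-FOA so hits raise OD615 growth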); settings: S. cerevisiae dse1pr::URA3 5-FOA growth, OD615, 2 d; at 10 µM; hits give high values; strain carries analog-sensitive mutant Cbk1 kinase
[7] = RAM signaling pathway blockade in yeast – S. cerevisiae, Pdr1DBD-CYC8 efflux-inhibited sensitized strain, primary screen (AID 1298;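 active = RAM network inhibition above 8.4% in each of two replicates, 3 SD over the compound average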;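 also: 0% = DMSO untreated cells without growth and 100% = 10 µM 1-NA-PP1 full growth; higher means more yeast growth rescued from 5-FOA killing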); settings: S. cerevisiae cbk1-as DSE1-URA3 strain, 5-FOA growth OD615, 2 d; at 50 µM; hits give high values

O=C(NCCc1ccccc1)C1CCN(C(=O)c2sccc2-n2cccc2)CC1
inactive: growth inhibition [1] -0.295% | growth inhibition [2] -8.75% | viability increase [3] -1.15% | viability [4] 101% | viability [5] 93.8% | inhibition [6] 3.48% | RAM network inhibition [7] 4%

Cc1ccnc(SCCn2c(N3CCC(C)CC3)nc3c2c(=O)[nH]c(=O)n3C)n1
inactive: growth inhibition [1] -10.1% | growth inhibition [2] -6.83% | viability increase [3] -2.18% | viability [4] 106% | viability [5] 100% | inhibition [6] 0.24% | RAM network inhibition [7] -1.36%

COCCn1c(SCC(=O)N2CCN(c3ccccc3)CC2)nc2c(c1=O)SC(C)C2 (stereo not drawn)
inactive: growth inhibition [1] 10.7% | growth inhibition [2] 10.7% | viability increase [3] -3.54% | viability [4] 103% | viability [5] 92.9% | inhibition [6] 1.65% | RAM network inhibition [7] 2.75%

CCn1c(SCC(=O)N2CCOCC2)nc(O)cc1=O
inactive: growth inhibition [1] -6.62% | growth inhibition [2] -12.7% | viability increase [3] -0.84% | viability [4] 105% | viability [5] 103% | inhibition [6] 2.59% | RAM network inhibition [7] 1.54%

CCOC(=O)C1CCCN(C(=O)Cc2c(C(=O)O)[nH]c3ccccc23)C1 (stereo not drawn)
inactive: growth inhibition [1] -7.59% | growth inhibition [2] -0.39% | viability increase [3] -0.1% | viability [4] 97.3% | viability [5] 96.9% | inhibition [6] 0.53% | RAM network inhibition [7] 3.59%

CCN1C(=O)c2cccc3c(N)ccc1c23
inactive: growth inhibition [1] -0.755% | growth inhibition [2] -11% | viability increase [3] -5.55% | viability [4] 74.2% | viability [5] 68.3% | inhibition [6] 0% | RAM network inhibition [7] 1.92%

CC1CCCN(c2ncnc3c2cnn3-c2ccccc2)C1 (stereo not drawn)
inactive: growth inhibition [1] -2.51% | growth inhibition [2] -4.29% | viability increase [3] -2.92% | viability [4] 77.5% | viability [5] 73.5% | inhibition [6] 0.15% | RAM network inhibition [7] 4.59%

CC1Cc2ccccc2N1C(=O)c1cnc2n(c1=O)CCS2 (stereo not drawn)
inactive: growth inhibition [1] -2.36% | growth inhibition [2] -4.37% | viability increase [3] -0.53% | viability [4] 94.4% | viability [5] 98.9% | inhibition [6] -0.135% | RAM network inhibition [7] 2.13%

O=C1CC(c2cccnc2)c2cc3c(cc2N1)OCCO3 (stereo not drawn)
inactive: growth inhibition [1] 2.41% | growth inhibition [2] -0.935% | viability increase [3] -2.86% | viability [4] 91.5% | viability [5] 91.9% | inhibition [6] 2.35% | RAM network inhibition [7] 2.43%

Oc1c(C(c2cccs2)N2CCOCC2)sc2ncnn12 (stereo not drawn)
inactive: growth inhibition [1] 11.1% | growth inhibition [2] -3.88% | viability increase [3] 0.31% | viability [4] 105% | viability [5] 101% | inhibition [6] 0.895% | RAM network inhibition [7] 5.2%

CC1=C(C(=O)OC2CCCCC2)C(c2ccco2)C2=C(CC(C)(C)CC2=O)N1 (stereo not drawn)
inactive: growth inhibition [1] -8.2% | growth inhibition [2] -8.91% | viability increase [3] -7.87% | viability [4] 64.8% | viability [5] 62.7% | inhibition [6] 0.115% | RAM network inhibition [7] 2.03%

CC(NC(=O)c1ccc(Cl)cc1)C(=O)N1CCCCC1 (stereo not drawn)
inactive: growth inhibition [1] 2.3% | growth inhibition [2] 0.39% | viability increase [3] 0.75% | viability [4] 98% | viability [5] 96.9% | inhibition [6] 2.58% | RAM network inhibition [7] 5.32%

COc1ccc(OC)c2sc(NC(=O)C3COc4ccccc4O3)nc12 (stereo not drawn)
inactive: growth inhibition [1] -19.7% | growth inhibition [2] -10.6% | viability increase [3] -3.63% | viability [4] 101% | viability [5] 95.6% | inhibition [6] -0.125% | RAM network inhibition [7] 2.87%

CC(=N)C1=C(O)CC(C)(C)CC1=O
inactive: growth inhibition [1] -7.31% | growth inhibition [2] -1.06% | viability increase [3] 0.77% | viability [4] 94.9% | viability [5] 105% | inhibition [6] 1.49% | RAM network inhibition [7] 2.39%

CCN(CC)C(=O)CCCOc1ccc(Cl)cc1Cl
inactive: growth inhibition [1] -2.5% | growth inhibition [2] -0.045% | viability increase [3] 0.07% | viability [4] 76.7% | viability [5] 83.9% | inhibition [6] -0.905% | RAM network inhibition [7] 0.45%

COCCCNC(=O)c1cc2c(-c3ccc(Cl)cc3)nn(C)c2s1
inactive: growth inhibition [1] -0.14% | growth inhibition [2] 1.75% | viability increase [3] -6.69% | viability [4] 82.9% | viability [5] 84.5% | inhibition [6] 3.08% | RAM network inhibition [7] 3.67%

CCOC(=O)/C(C#N)=C1/C=Nc2ccccc2N1
inactive: growth inhibition [1] -4.26% | growth inhibition [2] -1.09% | viability increase [3] -1.54% | viability [4] 103% | viability [5] 89.8% | inhibition [6] -0.42% | RAM network inhibition [7] 0.25%

CCC(C)NC(=O)C(NS(=O)(=O)c1ccc2c(c1)c(=O)n(C)c(=O)n2C)c1ccccc1 (stereo not drawn)
inactive: growth inhibition [1] -5.69% | growth inhibition [2] -11.3% | viability increase [3] -1.17% | viability [4] 101% | viability [5] 96.6% | inhibition [6] 1.19% | RAM network inhibition [7] 4.7%

O=C(CSc1ncnc2c1oc1ccccc12)Nc1cccc(C(F)(F)F)c1
inactive: growth inhibition [1] -12.2% | growth inhibition [2] -15.6% | viability increase [3] 1.15% | viability [4] 86.3% | viability [5] 84% | inhibition [6] 3.52% | RAM network inhibition [7] 7.32%

O=C1OCc2cc(NC(=O)C3COc4ccccc4O3)ccc21 (stereo not drawn)
inactive: growth inhibition [1] -17.8% | growth inhibition [2] 10.7% | viability increase [3] -0.17% | viability [4] 103% | viability [5] 93.3% | inhibition [6] 1.29% | RAM network inhibition [7] 10.9%

O=C(c1cnn(-c2ccccc2)c1-n1cccc1)N1CCN(C2CCCCC2)CC1
inactive: growth inhibition [1] -1.61% | growth inhibition [2] 5.93% | viability increase [3] -3.1% | viability [4] 94% | viability [5] 93.4% | inhibition [6] 1.35% | RAM network inhibition [7] 2.87%

COc1ccccc1S(=O)(=O)Cc1ccc(C(=O)N2CCCC2)o1
inactive: growth inhibition [1] -3.58% | growth inhibition [2] -4.36% | viability increase [3] -1.51% | viability [4] 108% | viability [5] 101% | inhibition [6] 0.935% | RAM network inhibition [7] 0.94%

Cc1onc(-c2ccccc2Cl)c1C(=O)Nc1nnc(C(C)C)s1
inactive: growth inhibition [1] 1.52% | growth inhibition [2] 4.5% | viability increase [3] -1.44% | viability [4] 93.4% | viability [5] 95.7% | inhibition [6] -0.23% | RAM network inhibition [7] 4.37%

O=P(c1ccccc1)(c1ccccc1)C1CCCO1 (stereo not drawn)
inactive: growth inhibition [1] -10.8% | growth inhibition [2] 8.75% | viability increase [3] 1.36% | viability [4] 97.7% | viability [5] 91.7% | inhibition [6] 2.44% | RAM network inhibition [7] 0.92%
